Measured values reported in ChEMBL document CHEMBL4020827, “Targeting Multiple Effector Pathways in Pancreatic Ductal Adenocarcinoma with a G-Quadruplex-Binding Small Molecule” (J Med Chem, 2018).

Experiments:
PANC-1 [1] = test: Effect on GLI1 gene expression in human PANC1 cells at 400 nM after 24 hrs by RNA sequence analysis relative to control; format: functional
In short: (§1)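 PANC-1 (0.35 x 10^6) or MIA PaCa-2 (1.5 x 10^6) cells seeded overnight in 60 mm plates, then exposed to 400 nM compound for 6 or 24 h; untreated cells as controls. Cells were mycoplasma-free and STR-certified. Differential expression by RNA-seq, called at FDR < 0.1.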

[2] = Binding affinity to 5'-FAM/3'-TAMRA labeled KRAS32 promoter G-quadruplex DNA (unknown origin) assessed as change in melting temperature at 1 uM by FRET assay
In short: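 FRET melting of FAM/TAMRA dual-labelled promoter G4 oligonucleotides, 400 nM, annealed at 95 °C for 10 min in 60 mM potassium cacodylate (pH 7.4) then cooled to RT. Ligand at 1 μM in solution with 50 mM K+. Fluorescence (ex 450–495, em 515–545 nm) read every 0.5 °C over 30–100 °C with a 30 sec hold per step. ΔTm from curve fitting; triplicate measurements.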

MIA PaCa-2 [3] = test: Effect on PRDM16 gene expression in human MIAPaCa2 cells at 400 nM after 24 hrs by RNA sequence analysis relative to control; format: functional
MIA PaCa-2 [4] = test: Effect on PLXNA1 gene expression in human MIAPaCa2 cells at 400 nM after 24 hrs by RNA sequence analysis relative to control; format: functional
MIA PaCa-2 [5] = test: Effect on PCK2 gene expression in human MIAPaCa2 cells at 400 nM after 6 hrs by RNA sequence analysis relative to control; format: functional
PANC-1 [6] = test: Effect on MAPK12 gene expression in human PANC1 cells at 400 nM after 24 hrs by RNA sequence analysis relative to control; format: functional
PANC-1 [7] = test: Effect on PAK1 gene expression in human PANC1 cells at 400 nM after 6 hrs by RNA sequence analysis relative to control; format: functional
MIA PaCa-2 [8] = test: Effect on PIK3R3 gene expression in human MIAPaCa2 cells at 400 nM after 6 hrs by RNA sequence analysis relative to control; format: functional
MIA PaCa-2 [9] = test: Effect on TEAD3 gene expression in human MIAPaCa2 cells at 400 nM after 6 hrs by RNA sequence analysis relative to control; format: functional
In short: (§2)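 RNA-seq: cells seeded overnight in 60 mm plates (PANC-1 0.35 x 10^6, MIA PaCa-2 1.5 x 10^6 cells/well), then exposed to 400 nM compound for 6 or 24 h against untreated controls. Cell lines mycoplasma-free by RNA-capture ELISA and STR-profiled. Differentially expressed genes called at FDR < 0.1.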

PANC-1 [10] = test: Effect on mLST8 gene expression in human PANC1 cells at 400 nM after 24 hrs by RNA sequence analysis relative to control; format: functional; in short: as §2
PANC-1 [11] = test: Effect on ARF6 gene expression in human PANC1 cells at 400 nM after 24 hrs by RNA sequence analysis relative to control; format: functional; in short: as §1
Mus musculus = test: Toxicity in CD-1 nude mouse xenografted with human MIAPaCa2 cells assessed as change in tumor ulceration at 15 mg/kg, iv administered twice weekly for 4 weeks measured for 40 days; format: organism-based; conditions: in vivo, 960 h
MIA PaCa-2 [12] = test: Effect on RPTOR gene expression in human MIAPaCa2 cells at 400 nM after 6 hrs by RNA sequence analysis relative to control; format: functional; in short: as §2
MIA PaCa-2 [13] = test: Effect on GLI4 gene expression in human MIAPaCa2 cells at 400 nM after 6 hrs by RNA sequence analysis relative to control; format: functional; in short: as §1
MIA PaCa-2 [14] = test: Effect on PCK2 gene expression in human MIAPaCa2 cells at 400 nM after 24 hrs by RNA sequence analysis relative to control; format: functional
MIA PaCa-2 [15] = test: Effect on ULK1 gene expression in human MIAPaCa2 cells at 400 nM after 24 hrs by RNA sequence analysis relative to control; format: functional; in short: as §2
MIA PaCa-2 [16] = test: Effect on ROBO3 gene expression in human MIAPaCa2 cells at 400 nM after 24 hrs by RNA sequence analysis relative to control; format: functional; in short: as §2
MIA PaCa-2 [17] = test: Effect on IQSEC1 gene expression in human MIAPaCa2 cells at 400 nM after 24 hrs by RNA sequence analysis relative to control; format: functional; in short: as §1
Homo sapiens = species: Homo sapiens; test: Stabilization of G-quadruplex DNA in human PANC1 cells assessed as induction of DNA damage at G4 site by measuring increase in colocalization of BG4 and 53BP1 foci at 400 nM after 24 hrs by FITC/Cy5/DAPI staining based immunofluorescence assay relative to control; format: cell-based
MIA PaCa-2 [18] = test: Effect on TP73 gene expression in human MIAPaCa2 cells at 400 nM after 24 hrs by RNA sequence analysis relative to control; format: functional; in short: as §2
MIA PaCa-2 [19] = test: Effect on SHC2 gene expression in human MIAPaCa2 cells at 400 nM after 6 hrs by RNA sequence analysis relative to control; format: functional; in short: as §2
PANC-1 [20] = test: Effect on PIK3R3 gene expression in human PANC1 cells at 400 nM after 24 hrs by RNA sequence analysis relative to control; format: functional
MIA PaCa-2 [21] = test: Effect on TP73 gene expression in human MIAPaCa2 cells at 400 nM after 6 hrs by RNA sequence analysis relative to control; format: functional; in short: as §2
PANC-1 [22] = test: Effect on MAPK9 gene expression in human PANC1 cells at 400 nM after 24 hrs by RNA sequence analysis relative to control; format: functional
PANC-1 [23] = test: Effect on PFKFB4 gene expression in human PANC1 cells at 400 nM after 6 hrs by RNA sequence analysis relative to control; format: functional
MIA PaCa-2 [24] = test: Effect on GLI2 gene expression in human MIAPaCa2 cells at 400 nM after 24 hrs by RNA sequence analysis relative to control; format: functional; in short: as §1
MIA PaCa-2 [25] = test: Effect on PAK1 gene expression in human MIAPaCa2 cells at 400 nM after 6 hrs by RNA sequence analysis relative to control; format: functional
MIA PaCa-2 [26] = test: Antitumor activity against human MIAPaCa2 cells xenografted in CD-1 nude mouse assessed as change in tumor volume at 15 mg/kg, iv administered twice weekly for 4 weeks measured on day 62 relative to control; format: functional
In short: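 Female CD-1 nude mice (2-3 months, 20−25 g) given 5 x 10^6 MIA PaCa-2 cells subcutaneously in right flank with Matrigel; dosing began once tumors were established (approx. 13 days, mean 0.05 cm3). Eight mice/group, IV in saline twice weekly for 28 days (8 doses) against a saline group. Tumors measured by calliper (length × width × height × π/6), with body weight. Student's t test.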

MIA PaCa-2 [27] = test: Effect on MAPK9 gene expression in human MIAPaCa2 cells at 400 nM after 24 hrs by RNA sequence analysis relative to control; format: functional

O=C1c2ccc3c4c(c(NCCN5CCCC5)cc(c24)C(=O)N1CCCN1CCOCC1)C(=O)N(CCCN1CCOCC1)C3=O gave a log2FC (PANC-1 [1]) of -0.57, a ΔTm [2] of 9.6 °C and a log2FC (MIA PaCa-2 [3]) of -3.39. It also gave a log2FC (MIA PaCa-2 [4]) of -1.56, a log2FC (MIA PaCa-2 [5]) of 0.26 and a log2FC (PANC-1 [6]) of -1.44. It also gave a log2FC (PANC-1 [7]) of -0.54, a log2FC (MIA PaCa-2 [8]) of -0.28 and a log2FC (MIA PaCa-2 [9]) of -1.06. For the same compound, the log2FC (PANC-1 [10]) was -1.72, the log2FC (PANC-1 [11]) was -0.69 and the Activity (Mus musculus) was “Non-Toxic”. It also gave a log2FC (MIA PaCa-2 [12]) of -1.41, a log2FC (MIA PaCa-2 [13]) of -1.71 and a log2FC (MIA PaCa-2 [14]) of -0.82. It also gave a log2FC (MIA PaCa-2 [15]) of -0.6, a log2FC (MIA PaCa-2 [16]) of -0.53 and a log2FC (MIA PaCa-2 [17]) of -0.53. It also gave an Activity (Homo sapiens) of 50%, a log2FC (MIA PaCa-2 [18]) of -1.19 and a log2FC (MIA PaCa-2 [19]) of -0.83. It also gave a log2FC (PANC-1 [20]) of -0.54, a log2FC (MIA PaCa-2 [21]) of -2.36 and a log2FC (PANC-1 [22]) of -0.75. It also gave a log2FC (PANC-1 [23]) of -0.57, a log2FC (MIA PaCa-2 [24]) of -1.24 and a log2FC (MIA PaCa-2 [25]) of -0.59. It also gave an Activity (MIA PaCa-2 [26]) of -85% and a log2FC (MIA PaCa-2 [27]) of -0.6.
